Data reported in PMC4793151 (Cell host & microbe, 2016).

Key:
[1] = system: H. pylori clinical isolates; test: RIA of Le^b binding of clinical isolates preincubated with DTT; format: cell-based; conditions: Helicobacter pylori, read-out: EC50, DTT-susceptibility of Le^b-binding
[2] = molecular target: T1, BabA CBD of Alaskan strain A730 (Helicobacter pylori, UniProt O52269); test: Monovalent binding affinity; conditions: for Kd: A730
T1 sequence (O52269 45-480): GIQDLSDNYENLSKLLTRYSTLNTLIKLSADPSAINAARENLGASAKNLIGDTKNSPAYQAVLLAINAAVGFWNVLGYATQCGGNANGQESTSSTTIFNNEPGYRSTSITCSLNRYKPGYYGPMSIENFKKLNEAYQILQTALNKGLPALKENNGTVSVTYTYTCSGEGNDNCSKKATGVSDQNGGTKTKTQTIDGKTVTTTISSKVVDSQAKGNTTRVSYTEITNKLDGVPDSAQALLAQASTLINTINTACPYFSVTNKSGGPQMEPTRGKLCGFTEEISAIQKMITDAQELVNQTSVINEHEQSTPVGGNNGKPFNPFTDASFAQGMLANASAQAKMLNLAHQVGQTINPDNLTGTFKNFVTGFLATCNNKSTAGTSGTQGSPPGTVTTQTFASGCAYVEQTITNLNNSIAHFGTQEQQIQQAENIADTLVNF
Outline: (§1)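 BabA adhesin domain isoforms from strains A730 and P436, plus the strain 17875 reference domain, were expressed recombinantly in E. coli as outer-membrane- or periplasm-targeted proteins and purified by His-tag affinity. In vitro binding was measured by isothermal titration calorimetry: injection heats were integrated into a normalized binding isotherm.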

BabA^AD;DL1-S831 [3] = test: ITC of BabA^AD; format: binding, Helicobacter pylori
[4] = system: FITC labeled H. pylori strain 17875/Leb; test: In vitro inhibition of H. pylori adherence to human gastric mucosa sections; format: cell-based, Helicobacter pylori
Outline: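 FITC-labeled bacterial suspensions were mixed with N-acetylcysteine dilutions in SIA blocking buffer (0, 10, 20, 100 mg/mL) and incubated 1 hr at 37°C. They were then applied to human gastric mucosa tissue sections for 2 hr. Unbound cells were removed with PBS-Tween, and adherent bacteria were quantified digitally by microscopy relative to bacteria without NAC.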

H. pylori = H. pylori infection of Le^b-expressing transgenic mice; format: in vivo; conditions: 2 week, 40 mg/day/animal in drinking water
[5] = system: human gastric mucosa sections; test: Pretreatment of gastric sections; format: cell-based; conditions: up to 200 mg/mL NAC
Outline: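 Human gastric mucosa sections were preincubated with N-acetylcysteine in SIA blocking buffer (0, 10, 20, 100, 200 mg/mL) for 2 hr at room temperature, then washed three times in PBS-Tween. FITC-labeled H. pylori 17875/Leb was applied for 2 hr and unbound cells were washed off with PBS-Tween. Bacterial binding was quantified digitally by microscopy.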

[6] = molecular target: T2, BabA^AD CL2 disulfide bond (Helicobacter pylori, UniProt O52269); test: Quantitative MS of tryptic digests: CL2 disulfide reduction; format: biochemical
T2 sequence (O52269 45-480): T1 sequence (O52269 45-480)

[7] = system: H. pylori strain 17875/Leb; test: RIA of 125I-labeled Le^b binding to bacterial cells exposed to reducing agent; format: cell-based, Helicobacter pylori; conditions: 20 mg/mL NAC
[8] = system: FITC labeled H. pylori strain 17875/Leb; test: In vitro detachment of adherent H. pylori from human gastric mucosa sections; format: cell-based, Helicobacter pylori
Outline: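 Human gastric mucosa tissue sections were first given FITC-labeled bacteria with no NAC for 2 hr, then washed in PBS-Tween. Bound bacteria were then exposed to N-acetylcysteine dilutions in SIA blocking buffer (10, 20, 100, 200 mg/mL) for 1 hr at 37°C. Slides were washed again in PBS-Tween and remaining adherent bacteria were quantified digitally by microscopy.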

[9] = system: BabA CBD of Peruvian strain P436; test: Monovalent binding affinity; parameters: species or system Helicobacter pylori; conditions: P436 versus 17875 BabA
Outline: as §1

full-length BabA = molecular target: T3, full-length BabA (Helicobacter pylori, UniProt O52269); test: SPR of full-length BabA on Le^b-coated chip; format: binding
T3 sequence (O52269 21-741): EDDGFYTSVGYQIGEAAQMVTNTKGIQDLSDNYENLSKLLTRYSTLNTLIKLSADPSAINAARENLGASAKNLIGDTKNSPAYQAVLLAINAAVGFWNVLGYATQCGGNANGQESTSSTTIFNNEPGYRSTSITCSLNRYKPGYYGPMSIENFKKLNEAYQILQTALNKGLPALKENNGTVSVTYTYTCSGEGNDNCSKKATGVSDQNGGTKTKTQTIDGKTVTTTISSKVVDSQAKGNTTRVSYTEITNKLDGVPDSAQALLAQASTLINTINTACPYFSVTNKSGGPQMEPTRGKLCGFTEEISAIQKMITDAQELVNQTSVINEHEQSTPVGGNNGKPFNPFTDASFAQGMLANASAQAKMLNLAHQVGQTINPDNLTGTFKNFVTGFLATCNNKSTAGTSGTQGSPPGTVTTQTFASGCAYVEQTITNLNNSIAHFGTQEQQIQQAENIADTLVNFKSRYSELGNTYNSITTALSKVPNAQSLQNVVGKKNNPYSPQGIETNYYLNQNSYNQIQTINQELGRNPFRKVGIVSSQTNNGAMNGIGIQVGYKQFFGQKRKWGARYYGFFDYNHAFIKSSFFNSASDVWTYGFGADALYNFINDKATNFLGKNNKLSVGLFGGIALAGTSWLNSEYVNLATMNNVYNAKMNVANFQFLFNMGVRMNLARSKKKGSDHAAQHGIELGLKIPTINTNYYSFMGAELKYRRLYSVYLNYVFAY
Outline: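 Surface plasmon resonance on a chip carrying immobilized Leb. Full-length BabA was flowed over it at 500, 250, 125, 62.5, 31.3 and 15.7 nM. Raw sensorgrams were fitted to binding curves to derive Kd, the association rate constant ka and the dissociation rate constant kd, each reported with a ± spread.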

BabA^AD;DL1-S831 [10] = test: SPR competition of BabA^AD; format: binding, Helicobacter pylori; conditions: 2-fold dilution series from 5 mM to 1 μM
BabA = conditions: ref Borén et al., 1993; cited from earlier work
[11] = molecular target: T4, strain 17875 BabA adhesin domain (BabA^AD), residues 25-460 (Helicobacter pylori strain 17875, strain); test: crystal structure
T4 chain: T1 sequence (O52269 45-480)

In the case of `O[C@@H](CS)[C@@H](O)CS` (racemic) [DTT, dithiothreitol], the EC50 [1] is reported as 2000 to 10000 µM.

`CC(=O)N[C@H]1[C@@H](O[C@H]2[C@@H](O)[C@@H](CO)O[C@@H](O[C@H]3[C@H](O)[C@@H](CO)O[C@@H](O[C@H]4[C@@H](O)[C@@H](CO)O[C@@H](O[C@H]5[C@H](O)[C@@H](O)C(O)O[C@@H]5CO)[C@@H]4O)[C@@H]3NC(C)=O)[C@@H]2O[C@@H]2O[C@@H](C)[C@@H](O)[C@@H](O)[C@@H]2O)O[C@H](CO)[C@H](O)[C@@H]1O` (stereo partly shown) [A6-1, A type 1 hexasaccharide] showed a Kd [2] of 305 µM.

With `CC(=O)N[C@H]1[C@H](O[C@H]2[C@@H](O)[C@@H](CO)O[C@@H](O[C@H]3[C@H](O)[C@@H](O)C(O)O[C@@H]3CO)[C@@H]2O)O[C@H](CO)[C@@H](O[C@@H]2O[C@@H](C)[C@@H](O)[C@@H](O)[C@@H]2O)[C@@H]1O[C@@H]1O[C@H](CO)[C@H](O)[C@H](O[C@H]2O[C@H](CO)[C@H](O)[C@H](O)[C@H]2O)[C@H]1O[C@@H]1O[C@@H](C)[C@@H](O)[C@@H](O)[C@@H]1O` (stereo partly shown) [BLe^b7] the ITC binding (BabA^AD;DL1-S831 [3]; titration) was “no binding heat signal” and the Kd [2] was 93 µM.

For `CC(=O)N[C@@H](CS)C(=O)O` [NAC, N-acetyl-L-cysteine], the adherent bacteria ([4]; 10 mg/mL NAC preincubation) was 14%, the adherent bacteria ([4]; 20 mg/mL NAC preincubation) was “less than 5%” and the “inhibition of bacterial adherence” value ([4]; 20 mg/mL NAC, bacteria preincubated) was “almost eliminated”. For the same molecule, the inhibition at 10000 µg/mL ([4]; Helicobacter pylori, read-out: inhibition of bacterial adherence) was 86%, the “fold lower neutrophil recruitment to the gastric mucosa” value (H. pylori) was 13 fold and the “fold reduction in H. pylori epithelial adherence” value (H. pylori) was 2 fold. For the same molecule, the “effect of section pretreatment on bacterial binding” value [5] was “did not affect bacterial binding”, the EC50 [6] was 55100 µM and the “BabA-Le^b binding after incubation of bacteria” value [7] was “inactivated”. The bacterial detachment ([8]; 10 mg/mL NAC on sections with bound bacteria) was “undetectable”, the bacterial detachment ([8]; 20 mg/mL NAC on sections with bound bacteria) was 50% and the bacterial detachment ([8]; 200 mg/mL NAC on sections with bound bacteria) was “over 90%”.

In the case of Le^b hexasaccharide, the “Le^b binding of S831 DL1 graft” value (BabA^AD;DL1-S831 [3]; Figures 7B and S7A) is reported as “active”, the “fold loss in monovalent binding affinity” value [9] is reported as roughly 15 fold and the “association rate constant ka” value (full-length BabA) is reported as 610000 ± 140000 M⁻¹ s⁻¹. For the same molecule, the Kd (full-length BabA; full-length protein) was 0.00039 µM, the “suppression of binding to Le^b-coated SPR chip by soluble glycan” value (BabA^AD;DL1-S831 [10]) was “suppressed” and the “fold loss in monovalent binding affinity” value ([2]; A730 versus 17875 BabA) was roughly 20 fold. For the same molecule, the “fold stronger binding to Le^b versus type 1 H neoglycoconjugates” value (BabA) was “about 2 fold”.

B1: Nb-ER14 (VHH)
VHH: QVQLQESGGGLVQPGGSLRLSCAASGSIYSLIAMGWYRQAPGKEHELVATISSGSTTYYADSVKGRFTISRDNAKNTLYLQMNSLKPEDTAMYYCAAYSDRLTDCSNCEADYWGQGTQVTVS
B1: binds [11].

B2: Nb-ER19 (VHH)
VHH: QVQLQESGGGLVQPGGSLRLSCAASGSIFSGNVMGWYRQAPGKLREWVAAITPQGVPNYADSVKGRFTISRDNAKNMLYLQMSSLKPEDTALYYCNRLPNYRSWGQGTQVTVSS
B2: binds [11].
